Experimental data from ChEMBL document CHEMBL1123481, “Structure-activity relationships of (arylalkyl)imidazole anticonvulsants: comparison of the (fluorenylalkyl)imidazoles with nafimidone and denzimol” (J Med Chem, 1986).
Calls of active or inactive are those of the source. The rule behind the calls is not given here.

Columns and labels:
Mus musculus [1] = experiment: Compound was tested for effective dose in mice by pentylenetetrazole assay (administered subcutaneously); No effect at highest dose of 800 mg/kg; type: functional, organism-based; set-up: dose 800 mg/kg
Summary of the method: (§1)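 Test compound was given orally to mice. At its previously determined time of peak effect, pentylenetetrazole (110 mg/kg in water, 10 mL/kg) was injected sc into the neck skin fold. Mice were watched for 15 min for presence or absence of a clonic seizure. Where protection was bell-shaped, the value is the dose giving maximum protection.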

Mus musculus [2] = experiment: Compound was tested for effective dose in mice by horizontal screen assay (administered orally); No effect at highest dose of 800 mg/kg; type: functional, organism-based; set-up: dose 800 mg/kg
Summary of the method: (§2)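 Fasted, pre-trained male CF1 mice (20–25 g) were dosed orally across a range of doses, given as a suspension in 5% acacia/water. Each mouse was placed on a 13 cm square wire screen, and the screen was rotated 180°. The score was return to the top within 1 min. Time of peak effect was scanned at 0.5–4 h. Each compound was then retested at that time with at least 4 doses and 12 mice per dose.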

Mus musculus [3] = organism: Mus musculus; experiment: Compound was tested for time to peak anticonvulsant effect (TPE); type: functional
Summary of the method: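 Time to peak effect after oral dosing in 5% acacia/water was estimated by testing mice at 0.5, 1, 2, 3 and 4 h posttreatment in the MES and horizontal screen tests.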

Mus musculus [4] = experiment: Compound was tested for effective dose in mice by maximal electroshock assay (administered orally); No effect at highest dose of 800 mg/kg; type: functional, organism-based; set-up: dose 800 mg/kg
Summary of the method: (§3)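 Mice were dosed orally across a range of doses, given in 5% acacia/water. Time of peak effect was found by shocking at 0.5, 1, 2, 3 and 4 h. Corneal electroshock was 40 mA, 0.1 s, ac. Each compound was retested at peak time with at least four doses and 12 mice per dose. The ED50 for prevention of tonic-extensor convulsion was calculated by Litchfield–Wilcoxon; 95% confidence limits are given.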

Mus musculus [5] = experiment: Compound was tested for effective dose in mice by pentylenetetrazole assay (administered subcutaneously); No effect at highest dose of 200 mg/kg; type: functional, organism-based; set-up: dose 200 mg/kg; summary of the method: as §1
Mus musculus [6] = experiment: Compound was tested for effective dose in mice by horizontal screen assay (administered orally); No effect at highest dose of 200 mg/kg; type: functional, organism-based; set-up: dose 200 mg/kg; summary of the method: as §2
Mus musculus [7] = experiment: Effective dose in mice by maximal electroshock assay, administered orally; type: functional; settings: po; summary of the method: as §3
[8] = biological target: T1, GABA-A receptor; anion channel (Rattus norvegicus) (UniProt O09028+P15431+P18506+P18508+P19969+P20236+P23574+P23576+P28471+P28473+P30191+P62813+P63079+P63138+Q91ZM7+Q9ES14); experiment: In vitro displacement of [3H]flunitrazepam binding to cortical membranes at 5e-5M concentration
Summary of the method: (§4)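 Rat cortical membranes (180 μg protein) were incubated with 2 nM [3H]flunitrazepam in 50 mM Tris-HCl pH 7.4 for 40 min at 4 °C, with test compound at 5×10^-5 M, in triplicate. Samples were filtered and washed three times with ice-cold buffer. Nonspecific binding was defined with 3 μM diazepam. Results are given as % of control, mean ± SEM.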

[9] = biological target: T1, GABA-A receptor; anion channel (Rattus norvegicus); experiment: In vivo displacement of [3H]flunitrazepam binding to rat cortical membranes after 20 mg/kg ip dose; type: organism-based; set-up: dose 20 mg/kg; settings: Membrane, at 20 mg/kg
Summary of the method: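 Male Sprague-Dawley rats (100 g; five per group) received saline or compound at 20 mg/kg ip. After 30 min, [3H]flunitrazepam (100 μCi/kg) was given iv via the tail vein. Rats were killed 20 min later. Cortex was homogenized in 50 mM Tris-HCl pH 7.4, and the particulate fraction was filtered and rinsed. Results are given as % of saline control, mean ± SEM.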

Mus musculus [10] = experiment: Effective dose in mice by pentylenetetrazole assay (administered subcutaneously); type: functional; settings: sc; summary of the method: as §1
Mus musculus [11] = experiment: Effective dose in mice by horizontal screen assay (administered orally); type: functional; settings: po; summary of the method: as §2
[12] = biological target: T1, GABA-A receptor; anion channel (Rattus norvegicus); experiment: In vitro displacement of [3H]flunitrazepam binding from rat cortical membranes at 50 uM; type: cell membranes; settings: Membrane; summary of the method: as §4
Mus musculus [13] = experiment: Effective dose in mice by horizontal screen assay (administered orally); No effect at highest dose of 200 mg/kg
Mus musculus [14] = experiment: Effective dose in mice by pentylenetetrazole assay (administered subcutaneously); No effect at highest dose of 200 mg/kg
Mus musculus [15] = experiment: Compound was tested for effective dose in mice by pentylenetetrazole assay (administered subcutaneously);No effect at highest dose of 200 mg/kg; type: functional, organism-based; set-up: dose 200 mg/kg; summary of the method: as §1
Mus musculus [16] = organism: Mus musculus; experiment: Potentiation of hexobarbital-induced sleeping time in mice; type: functional
Summary of the method: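 Groups of 10 fasted mice received compound orally at 10 mg/kg in 5% acacia/water (10 mL/kg). At the compound's time of peak effect they were given hexobarbital 100 mg/kg ip, solubilized with stoichiometric NaOH. Sleeping time, measured as loss of righting reflex, was recorded to the nearest minute. Values are mean ± SEM.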

Mus musculus [17] = experiment: Compound was tested for effective dose in mice by horizontal screen assay (administered orally; No effect at highest dose of 200 mg/kg
Mus musculus [18] = experiment: Effective dose in mice by horizontal screen assay (administered orally); No effect at highest dose of 400 mg/kg; type: functional, organism-based; set-up: dose 400 mg/kg; summary of the method: as §2
Mus musculus [19] = experiment: Compound was tested for effective dose in mice by maximal electroshock assay (administered per orally); type: functional; settings: po; summary of the method: as §3
Mus musculus [20] = experiment: Effective dose in mice by pentylenetetrazole assay (administered subcutaneously); No effect at highest dose of 400 mg/kg; type: functional, organism-based; set-up: dose 400 mg/kg; summary of the method: as §1
Mus musculus [21] = experiment: Compound was tested for effective dose in mice by horizontal screen assay (administered orally); No effect at highest dose of 100 mg/kg; type: functional, organism-based; set-up: dose 100 mg/kg; summary of the method: as §2
[22] = Compound was tested for its toxicity in rat; type: organism-based; settings: in vivo
Summary of the method: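 Female Fischer 344 rats were fasted and given a single oral gavage dose, four dose levels per compound, as a suspension in 10% aqueous acacia. Mortality was scored and the median lethal dose (LD50) was derived.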

[23] = Compound was tested for its toxicity in rat; Ca 4550; type: organism-based; settings: in vivo
Mus musculus [24] = experiment: Compound was tested for effective dose in mice by pentylenetetrazole assay (administered subcutaneously); Ca 400; type: functional; settings: sc; summary of the method: as §1
Mus musculus [25] = experiment: Compound was tested for effective dose in mice by horizontal screen assay (administered orally); Ca 550; type: functional; settings: po; summary of the method: as §2
Mus musculus [26] = experiment: Compound was tested for effective dose in mice by maximal electroshock assay (administered orally); No effect at highest dose of 300 mg/kg; type: functional, organism-based; set-up: dose 300 mg/kg; summary of the method: as §3
Mus musculus [27] = experiment: Compound was tested for effective dose in mice by horizontal screen assay (administered orally); No effect at highest dose of 300 mg/kg; type: functional, organism-based; set-up: dose 300 mg/kg; summary of the method: as §2
[28] = biological target: Gamma-aminobutyric acid receptor subunit gamma-1 (Rattus norvegicus) (UniProt P23574); experiment: In vitro displacement of [3H]flunitrazepam binding to rat cortical membranes at 50 uM (No effect); type: cell membranes; settings: Membrane; summary of the method: as §4
Chain of Gamma-aminobutyric acid receptor subunit gamma-1 (Rattus norvegicus) (P23574 whole entry): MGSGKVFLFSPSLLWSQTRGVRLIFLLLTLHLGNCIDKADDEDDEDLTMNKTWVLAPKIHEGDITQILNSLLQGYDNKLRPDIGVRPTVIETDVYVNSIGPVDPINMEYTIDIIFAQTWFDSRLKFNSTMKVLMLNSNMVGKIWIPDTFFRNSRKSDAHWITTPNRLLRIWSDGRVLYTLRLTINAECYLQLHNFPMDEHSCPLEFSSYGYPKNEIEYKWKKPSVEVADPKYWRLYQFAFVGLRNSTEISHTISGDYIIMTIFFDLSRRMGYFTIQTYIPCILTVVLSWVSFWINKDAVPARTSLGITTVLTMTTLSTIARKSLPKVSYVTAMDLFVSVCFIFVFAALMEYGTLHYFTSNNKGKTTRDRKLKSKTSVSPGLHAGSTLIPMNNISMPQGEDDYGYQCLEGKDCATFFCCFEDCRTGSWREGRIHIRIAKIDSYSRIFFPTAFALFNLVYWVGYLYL

Mus musculus [29] = experiment: Compound was tested for effective dose in mice by pentylenetetrazole assay (administered subcutaneously); No effect at highest dose of 100 mg/kg; type: functional, organism-based; set-up: dose 100 mg/kg; summary of the method: as §1

## O=C(Cn1cnc(-c2ccccc2)c1)c1ccc2c(c1)Cc1ccccc1-2
Mus musculus [1]
  ED50: No effect
Mus musculus [2]
  ED50: No effect
Mus musculus [3]
  TPE: 2 h
Mus musculus [4]
  ED50: No effect

## O=C(CCCn1ccnc1)c1ccc2c(c1)Cc1ccccc1-2
Mus musculus [5]
  ED50: No effect
Mus musculus [6]
  ED50: No effect
Mus musculus [7]
  ED50: 27 mg/kg
Mus musculus [3]
  TPE: 0.5 h

## O=C(Cn1ccnc1)c1ccc2c(ccc3ccccc32)c1
[8]
  Control: 128%
[9]
  Control: 128%
Mus musculus [10]
  ED50: > 400 mg/kg
Mus musculus [11]
  ED50: > 400 mg/kg
Mus musculus [7]
  ED50: 150 mg/kg
Mus musculus [3]
  TPE: 1 h
[12]
  Binding: 28%

## CC1(C)COC(Cn2ccnc2)(c2ccc3c(c2)Cc2ccccc2-3)OC1
Mus musculus [3]
  TPE: 2 h
Mus musculus [13]
  ED50: No effect
Mus musculus [14]
  ED50: No effect

## CC1c2ccccc2-c2ccc(C(=O)Cn3ccnc3)cc21 (stereo not drawn)
Mus musculus [15]
  ED50: No effect
Mus musculus [3]
  TPE: 2 h
Mus musculus [16]
  ST: 69.7 min
Mus musculus [17]
  ED50: No effect

## O=C(Cn1ccnc1)c1ccc2ccccc2c1 [NAFIMIDONE]
[8]
  Control: 102%
[9]
  Control: 116%
Mus musculus [10]
  ED50: > 400 mg/kg
Mus musculus [18]
  ED50: inactive
Mus musculus [7]
  ED50: 56 mg/kg
Mus musculus [3]
  TPE: 1 h
Mus musculus [16]
  ST: 59.1 min

## CC(O)(Cn1ccnc1)c1ccc2c(c1)Cc1ccccc1-2 (stereo not drawn)
Mus musculus [19]
  ED50: 10 mg/kg
Mus musculus [20]
  ED50: No effect
Mus musculus [18]
  ED50: No effect
Mus musculus [7]
  ED50: 10 mg/kg
Mus musculus [3]
  TPE: 2 h
Mus musculus [16]
  ST: 146.9 min

## OC(Cn1ccnc1)c1ccc(CCc2ccccc2)cc1 (stereo not drawn) [DENZIMOL]
Mus musculus [7]
  ED50: 12 mg/kg
Mus musculus [3]
  TPE: 1 h
Mus musculus [16]
  ST: 157.4 min
Mus musculus [21]
  ED50: No effect

## O=C(Cn1ccnc1)c1ccc2c(c1)Cc1ccccc1-2
Mus musculus [10]
  ED50: > 200 mg/kg
Mus musculus [11]
  ED50: > 1000 mg/kg
Mus musculus [3]
  TPE: 3 h
Mus musculus [16]
  ST: 73.7 min
[22]
  LD50: 504 mg/kg
[23]
  LD50: 4550 mg/kg

## COc1ccc2c(c1)Cc1cc(C(=O)Cn3ccnc3)ccc1-2
Mus musculus [1]
  ED50: No effect
Mus musculus [18]
  ED50: No effect
Mus musculus [7]
  ED50: 360 mg/kg
Mus musculus [3]
  TPE: 2 h
Mus musculus [16]
  ST: 56.9 min

## OC(Cn1ccnc1)c1ccc2c(c1)Cc1ccccc1-2 (stereo not drawn)
Mus musculus [24]
  ED50: 400 mg/kg
Mus musculus [6]
  ED50: No effect
Mus musculus [3]
  TPE: 1 h
Mus musculus [16]
  ST: 118.3 min

## O=C(Cn1ccnc1)c1ccc2c(c1)CCc1ccccc1-2
Mus musculus [20]
  ED50: No effect
Mus musculus [25]
  ED50: 550 mg/kg
Mus musculus [7]
  ED50: 60 mg/kg
Mus musculus [3]
  TPE: 2 h

## c1ccc2cc(CCc3ncc[nH]3)ccc2c1
Mus musculus [26]
  ED50: No effect
Mus musculus [3]
  TPE: 1 h

## O=C(Cn1ccnc1)c1cc2ccccc2o1
[8]
  Control: 99.1%
[9]
  Control: 142%
Mus musculus [10]
  ED50: > 400 mg/kg
Mus musculus [27]
  ED50: inactive
Mus musculus [7]
  ED50: 30 mg/kg
Mus musculus [3]
  TPE: 1.5 h
[28]
  Binding: inactive

## O=C(Cn1ccnc1)c1ccc2ccc3ccccc3c2c1
[8]
  Control: 123%
[9]
  Control: 121%
Mus musculus [10]
  ED50: > 400 mg/kg
Mus musculus [11]
  ED50: > 400 mg/kg
Mus musculus [7]
  ED50: 52 mg/kg
Mus musculus [3]
  TPE: 1 h
[12]
  Binding: 23%

## c1ccc2c(c1)Cc1cc(C3(Cn4ccnc4)OCCO3)ccc1-2
Mus musculus [29]
  ED50: No effect
Mus musculus [11]
  ED50: > 100 mg/kg
Mus musculus [3]
  TPE: 4 h
Mus musculus [16]
  ST: 88.7 min
